Measurements: ChEMBL document CHEMBL1649102, “Stereochemical survey of digitoxin monosaccharides: new anticancer analogues with enhanced apoptotic activity and growth inhibitory effect on human non-small cell lung cancer cell” (ACS Med Chem Lett, 2011)
pIC50: −log10 of the molar value. The source made the active and inactive calls. The calls are words filed in the database; no cut-off is given here.

Legend:
HT-29 = experiment: Growth inhibition of human HT-29 cells; type: functional
How it was run: (§1)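 NCI-60 cell lines grown in RPMI 1640 with 5% FBS and 2 mM L-glutamine, plated at 5,000–40,000 cells/well and preincubated 24 h. Time-zero plates were TCA-fixed. Drug was given at five concentrations (10-fold or ½-log dilutions from DMSO stock) for 48 h at 37°C. Cells were TCA-fixed, stained with SRB, and read at 515 nm. GI50 is where [(Ti−Tz)/(C−Tz)]×100 = 50.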

K562 = experiment: Growth inhibition of human K562 cells; type: functional; how it was run: as §1
RXF 393 = experiment: Growth inhibition of human RXF393 cells; type: functional; how it was run: as §1
ACHN = experiment: Growth inhibition of human ACHN cells; type: functional; how it was run: as §1
BT-549 = experiment: Growth inhibition of human BT549 cells; type: functional; how it was run: as §1
HCT-15 = experiment: Growth inhibition of human HCT15 cells; type: functional; how it was run: as §1
SK-MEL-5 = experiment: Growth inhibition of human SK-MEL-5 cells; type: functional
How it was run: (§2)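 NCI-60 panel SRB assay. Cells in RPMI 1640 with 5% FBS and 2 mM L-glutamine, plated at 5,000-40,000 cells/well and grown 24 h before dosing; time-zero plates TCA-fixed. Five concentrations (10-fold or ½ log dilutions, from DMSO stock) applied for 48 h at 37°C. TCA fixation (16% final for suspension cells), SRB stain, absorbance 515 nm; GI50 from net protein increase versus control.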

NCI-H322M = experiment: Growth inhibition of human NCI-H322M cells; type: functional; how it was run: as §1
EKVX = experiment: Growth inhibition of human EKVX cells; type: functional; how it was run: as §1
CAKI-1 = experiment: Growth inhibition of human Caki1 cells; type: functional; how it was run: as §1
NCI-H460 [1] = experiment: Induction of apoptosis human NCI-H460 cells assessed as cellular degradation at 50 nM after 12 hrs by Hoechst-33342 staining; type: functional
How it was run: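 NCI-H460 seeded 50,000 cells/well for 12 h, then exposed 12 h in serum-free medium (DMSO <0.1%). Stained 30 min at 37°C with 10 µg/ml Hoechst 33342 plus 20 µg/ml propidium iodide. Condensed or fragmented nuclei scored by fluorescence microscopy; apoptotic index = apoptotic/total nuclei ×100. 2 replicate wells, ≥3 runs (N = 6).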

[2] = Growth inhibition of human […] cells; type: functional; how it was run: as §1
KM12 = experiment: Growth inhibition of human KM12 cells; type: functional; how it was run: as §1
SN12C = experiment: Growth inhibition of human SN12C cells; type: functional; how it was run: as §2
MOLT-4 = experiment: Growth inhibition of human MOLT4 cells; type: functional; how it was run: as §1
A549 = experiment: Growth inhibition of human A549 cells; type: functional; how it was run: as §1
NCI-H226 = experiment: Growth inhibition of human NCI-H226 cells; type: functional; how it was run: as §1
SK-MEL-28 = experiment: Growth inhibition of human SK-MEL-28 cells; type: functional; how it was run: as §2
CCRF-CEM = experiment: Growth inhibition of human CCRF-CEM cells; type: functional; how it was run: as §1
786-0 = experiment: Growth inhibition of human 786-0 cells; type: functional; how it was run: as §1
SF-539 = experiment: Growth inhibition of human SF539 cells; type: functional; how it was run: as §1
OVCAR-8 = experiment: Growth inhibition of human OVCAR8 cells; type: functional; how it was run: as §1
SF-295 = experiment: Growth inhibition of human SF295 cells; type: functional; how it was run: as §1
HOP-62 = experiment: Growth inhibition of human HOP62 cells; type: functional; how it was run: as §1
[3] = Growth inhibition of human Hs 578T cells; type: functional; how it was run: as §1
SNB-75 = experiment: Growth inhibition of human SNB75 cells; type: functional; how it was run: as §2
UO-31 = experiment: Growth inhibition of human UO31 cells; type: functional; how it was run: as §2
Malme-3M = experiment: Growth inhibition of human MALME-3M cells; type: functional; how it was run: as §1
UACC-257 = experiment: Growth inhibition of human UACC257 cells; type: functional; how it was run: as §2
MDA-N = experiment: Growth inhibition of human MDA-N cells; type: functional; how it was run: as §1
NCI-H522 = experiment: Growth inhibition of human NCI-H522 cells; type: functional; how it was run: as §1
SNB-19 = experiment: Growth inhibition of human SNB19 cells; type: functional; how it was run: as §2
HCT-116 = experiment: Growth inhibition of human HCT116 cells; type: functional; how it was run: as §1
M14 = experiment: Growth inhibition of human M14 cells; type: functional; how it was run: as §1
OVCAR-5 = experiment: Growth inhibition of human OVCAR5 cells; type: functional; how it was run: as §1
SK-MEL-2 = experiment: Growth inhibition of human SK-MEL-2 cells; type: functional; how it was run: as §1
NCI-H23 = experiment: Growth inhibition of human NCI-H23 cells; type: functional; how it was run: as §1
DU-145 = experiment: Growth inhibition of human DU145 cells; type: functional; how it was run: as §1
SR = experiment: Growth inhibition of human SR cells; type: functional; how it was run: as §2
OVCAR-3 = experiment: Growth inhibition of human OVCAR3 cells; type: functional; how it was run: as §1
U-251 = experiment: Growth inhibition of human U251 cells; type: functional; how it was run: as §2
HL-60(TB) = experiment: Growth inhibition of human HL-60(TB) cells; type: functional; how it was run: as §1
[4] = Growth inhibition of human NCI60 cells; type: functional; how it was run: as §1
A498 = experiment: Growth inhibition of human A498 cells; type: functional; how it was run: as §1
UACC-62 = experiment: Growth inhibition of human UACC62 cells; type: functional; how it was run: as §2
OVCAR-4 = experiment: Growth inhibition of human OVCAR4 cells; type: functional; how it was run: as §1
NCI-H460 [5] = experiment: Cytotoxicity against human NCI-H460 cells assessed as cell death at 50 nM after 12 hrs by Hoechst-33342 staining and propidium iodide staining; type: functional, cell-based; conditions: NCI-H460, 12 h
How it was run: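 NCI-H460 cells were seeded at 50,000 cells/well for 12 h, then exposed 12 h in serum-free medium (DMSO <0.1%). Cells were stained with Hoechst 33342 (10 µg/ml) and propidium iodide (20 µg/ml) for 30 min at 37°C. Condensed or fragmented nuclei were scored by fluorescence microscopy, and apoptotic index = apoptotic/total nuclei ×100. Duplicate wells, ≥3 runs (N = 6).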

LOX IMVI = experiment: Growth inhibition of human LOXIMVI cells; type: functional; how it was run: as §1
SK-OV-3 = experiment: Growth inhibition of human SKOV3 cells; type: functional; how it was run: as §2
SF-268 = experiment: Growth inhibition of human SF268 cells; type: functional; how it was run: as §1
HCC 2998 = experiment: Growth inhibition of human HCC2998 cells; type: functional; how it was run: as §1
T47D = experiment: Growth inhibition of human T47D cells; type: functional; how it was run: as §2
PC-3 = experiment: Growth inhibition of human PC3 cells; type: functional; how it was run: as §1
NCI/ADR-RES = experiment: Growth inhibition of human NCI/ADR-RES cells; type: functional; how it was run: as §1
IGROV-1 = experiment: Growth inhibition of human IGROV1 cells; type: functional; how it was run: as §1
SW-620 = experiment: Growth inhibition of human SW620 cells; type: functional; how it was run: as §2
COLO 205 = experiment: Growth inhibition of human COLO205 cells; type: functional; how it was run: as §1
MCF7 = experiment: Growth inhibition of human MCF7 cells; type: functional; how it was run: as §1
HOP-92 = experiment: Growth inhibition of human HOP92 cells; type: functional; how it was run: as §1
TK-10 = experiment: Growth inhibition of human TK10 cells; type: functional; how it was run: as §2
MDA-MB-435 = experiment: Growth inhibition of human MDA-MB-435 cells; type: functional; how it was run: as §1
MDA-MB-231 = experiment: Growth inhibition of human MDA-MB-231 cells; type: functional; how it was run: as §1
NCI-H460 [6] = experiment: Growth inhibition of human NCI-H460 cells; type: functional; how it was run: as §1

C[C@@H]1O[C@@H](O[C@H]2CC[C@@]3(C)[C@H](CC[C@@H]4[C@@H]3CC[C@]3(C)[C@@H](C5=CC(=O)OC5)CC[C@]43O)C2)[C@H](O)[C@H](O)[C@H]1O
GI50 (HT-29): < 10 nM
GI50 (K562): < 10 nM
GI50 (RXF 393): < 10 nM
GI50 (ACHN): < 10 nM
GI50 (BT-549): < 10 nM
GI50 (HCT-15): < 10 nM
GI50 (SK-MEL-5): < 10 nM
GI50 (NCI-H322M): < 10 nM
GI50 (EKVX): < 10 nM
GI50 (CAKI-1): < 10 nM
Activity (NCI-H460 [1]): Active
Activity (NCI-H460 [1]; record 2): 45.8%
GI50 [2]: < 10 nM
GI50 (KM12): < 10 nM
GI50 (SN12C): < 10 nM
GI50 (MOLT-4): < 10 nM
GI50 (A549): < 10 nM
GI50 (NCI-H226): < 10 nM
GI50 (SK-MEL-28): < 10 nM
GI50 (CCRF-CEM): < 10 nM
GI50 (786-0): < 10 nM
GI50 (SF-539): < 10 nM
GI50 (OVCAR-8): < 10 nM
GI50 (SF-295): < 10 nM
GI50 (HOP-62): < 10 nM
GI50 [3]: < 10 nM
GI50 (SNB-75): < 10 nM
GI50 (UO-31): < 10 nM
GI50 (Malme-3M): < 10 nM
GI50 (UACC-257): < 10 nM
GI50 (MDA-N): < 10 nM
GI50 (NCI-H522): < 10 nM
GI50 (SNB-19): < 10 nM
GI50 (HCT-116): < 10 nM
GI50 (M14): < 10 nM
GI50 (OVCAR-5): < 10 nM
GI50 (SK-MEL-2): < 10 nM
GI50 (NCI-H23): < 10 nM
GI50 (DU-145): < 10 nM
GI50 (SR): < 10 nM
GI50 (OVCAR-3): < 10 nM
GI50 (U-251): < 10 nM
GI50 (HL-60(TB)): < 10 nM
GI50 [4]: 1 nM
GI50 (A498): < 10 nM
GI50 (UACC-62): < 10 nM
GI50 (OVCAR-4): < 10 nM
pIC50 (NCI-H460 [5]): 7.33
GI50 (LOX IMVI): < 10 nM
GI50 (SK-OV-3): < 10 nM
GI50 (SF-268): < 10 nM
GI50 (HCC 2998): < 10 nM
GI50 (T47D): < 10 nM
GI50 (PC-3): < 10 nM
GI50 (NCI/ADR-RES): < 10 nM
GI50 (IGROV-1): < 10 nM
GI50 (SW-620): < 10 nM
GI50 (COLO 205): < 10 nM
GI50 (MCF7): < 10 nM
GI50 (HOP-92): < 10 nM
GI50 (TK-10): < 10 nM
GI50 (MDA-MB-435): < 10 nM
GI50 (MDA-MB-231): < 10 nM
GI50 (NCI-H460 [6]): < 10 nM
